Reference: ChEMBL document CHEMBL1759894, “Synthesis and SAR investigations of novel 2-arylbenzimidazole derivatives as melanin-concentrating hormone receptor 1 (MCH-R1) antagonists” (Bioorg Med Chem Lett, 2011)

Columns and labels:
[1] = target: Melanin-concentrating hormone receptor 1 (Homo sapiens, UniProt Q99705); assay: Displacement of Eu-labeled MCH from human MCH-R1 expressed in CHO by time-resolved fluorometric assay
Method in brief: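 Competitive binding on membranes from CHO cells expressing human MCH-R1, with Eu-labeled MCH as tracer and time-resolved fluorometric read-out. IC50 values are means of at least two measurements.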

[2] = Metabolic stability in human liver microsomes after 30 mins; format: ADME, Microsome; details: read-out: Stability
[3] = Metabolic stability in rat liver microsomes after 30 mins; format: ADME, Microsome; details: read-out: Stability
[4] = Oral bioavailability in rat at 10 mg/kg; format: ADME, organism-based; details: in vivo
Method in brief: (§1)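 Rats received 10 mg/kg by both intravenous and oral routes, n = 3.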

[5] = Clearance in rat at 10 mg/kg, iv; format: ADME, organism-based; set-up: dose 10 mg/kg, route intravenous; details: in vivo; method in brief: as §1
[6] = Half life in rat at 10 mg/kg, iv and po; format: ADME, organism-based; set-up: dose 10 mg/kg, route oral; details: in vivo; method in brief: as §1
[7] = target: Voltage-gated inwardly rectifying potassium channel KCNH2 (Homo sapiens, UniProt Q12809); assay: Inhibition hERG by patch clamp method
Sequence of Voltage-gated inwardly rectifying potassium channel KCNH2 (Q12809 whole entry): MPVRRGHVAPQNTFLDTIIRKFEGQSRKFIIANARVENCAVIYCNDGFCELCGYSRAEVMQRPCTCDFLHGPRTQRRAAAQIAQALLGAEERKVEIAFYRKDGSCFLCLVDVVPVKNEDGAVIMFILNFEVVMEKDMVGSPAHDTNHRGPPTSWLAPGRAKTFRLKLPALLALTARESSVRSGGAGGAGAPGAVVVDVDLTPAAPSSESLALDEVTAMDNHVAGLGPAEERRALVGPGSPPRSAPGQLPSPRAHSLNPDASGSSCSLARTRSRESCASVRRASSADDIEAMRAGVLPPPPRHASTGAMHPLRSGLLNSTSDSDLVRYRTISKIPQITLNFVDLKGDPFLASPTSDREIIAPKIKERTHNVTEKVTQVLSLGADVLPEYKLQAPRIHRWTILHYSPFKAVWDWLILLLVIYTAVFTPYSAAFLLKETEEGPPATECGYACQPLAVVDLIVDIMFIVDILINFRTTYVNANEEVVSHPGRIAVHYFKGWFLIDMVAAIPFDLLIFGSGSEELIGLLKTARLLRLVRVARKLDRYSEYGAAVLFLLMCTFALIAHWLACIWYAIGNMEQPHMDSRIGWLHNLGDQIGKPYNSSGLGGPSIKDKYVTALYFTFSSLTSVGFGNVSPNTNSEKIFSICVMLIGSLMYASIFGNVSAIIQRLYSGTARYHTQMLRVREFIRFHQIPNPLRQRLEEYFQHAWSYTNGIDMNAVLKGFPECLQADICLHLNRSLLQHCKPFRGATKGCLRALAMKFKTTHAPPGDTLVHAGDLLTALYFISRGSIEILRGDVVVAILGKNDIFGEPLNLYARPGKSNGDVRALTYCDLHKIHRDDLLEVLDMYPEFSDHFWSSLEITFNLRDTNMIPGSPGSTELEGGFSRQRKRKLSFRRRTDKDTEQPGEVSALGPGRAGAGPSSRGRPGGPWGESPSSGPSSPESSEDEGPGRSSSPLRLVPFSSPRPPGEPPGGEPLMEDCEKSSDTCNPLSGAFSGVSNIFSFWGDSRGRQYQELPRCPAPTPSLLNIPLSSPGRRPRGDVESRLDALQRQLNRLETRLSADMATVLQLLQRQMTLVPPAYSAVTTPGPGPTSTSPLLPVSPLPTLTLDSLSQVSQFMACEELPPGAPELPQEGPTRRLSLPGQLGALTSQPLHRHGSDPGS

[8] = Plasma concentration in rat at 10 mg/kg, po at 3 hrs; format: ADME, organism-based; set-up: dose 10 mg/kg, route oral
Method in brief: (§2)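 SD rats were given 10 mg/kg orally, and concentrations were measured 3 h after dosing. Values are means of n = 3 rats.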

[9] = Drug level in rat brain at 10 mg/kg, po at 3 hrs; format: ADME, organism-based; set-up: dose 10 mg/kg, route oral; details: read-out: Drug uptake; method in brief: as §2
Rattus norvegicus = assay: Volume of distribution at steady state in rat at 10 mg/kg, iv and po; format: ADME, organism-based; set-up: dose 10 mg/kg, route oral; details: in vivo; method in brief: as §1

Sequence of Melanin-concentrating hormone receptor 1 (Q99705 whole entry): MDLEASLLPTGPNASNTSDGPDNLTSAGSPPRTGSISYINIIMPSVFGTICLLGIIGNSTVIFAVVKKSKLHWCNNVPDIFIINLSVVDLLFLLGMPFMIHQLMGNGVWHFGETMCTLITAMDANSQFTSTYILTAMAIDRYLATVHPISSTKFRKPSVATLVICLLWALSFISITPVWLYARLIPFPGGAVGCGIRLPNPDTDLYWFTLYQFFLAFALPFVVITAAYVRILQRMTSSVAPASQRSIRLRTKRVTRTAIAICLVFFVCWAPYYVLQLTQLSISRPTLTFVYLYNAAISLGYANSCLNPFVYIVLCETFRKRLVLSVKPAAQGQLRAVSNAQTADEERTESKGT

**Q.** With `Cc1ccc(C(=O)Nc2cccc(C3CCN(CCCn4c(-c5ccc(Cl)cc5)nc5ccccc54)CC3)c2)cc1` as the compound, how does the IC50 [1] read?
**A.** 300 nM

**Q.** With `CC(=O)Nc1cccc(C2CCN(CCCn3c(-c4ccc(C(C)C)cc4)nc4ccccc43)CC2)c1` as the compound, how does the IC50 [1] read?
**A.** 60 nM

**Q.** With `CCc1ccc(-c2nc3ccccc3n2CCCN2CCC(c3cccc(NC(C)=O)c3)CC2)cc1` as the compound, how does the IC50 [1] read?
**A.** 32 nM

**Q.** Which IC50 [1] does the source give for `CC(=O)Nc1ccccc1C1CCN(CCCn2c(-c3ccc(Cl)cc3)nc3ccccc32)CC1` here?
**A.** > 6000 nM

**Q.** For `CC(=O)Nc1cccc(C2CCN(CCCn3c(-c4cccc(C(F)(F)F)c4)nc4ccccc43)CC2)c1`, which IC50 [1] is on record?
**A.** 30 nM

**Q.** For `CC(=O)Nc1cccc(C2CCN(CCCn3c(-c4ccc(Cl)cc4)nc4ccccc43)CC2)c1`, which remaining at 0.5 h [2] is on record?
**A.** 97%

**Q.** What about the remaining at 0.5 h [3] of the same compound?
**A.** 98%

**Q.** What about the bioavailability [4] of the same compound?
**A.** 99%

**Q.** And the clearance [5]?
**A.** 28.3 mL/min/kg

**Q.** And the half-life [6]?
**A.** 4.3 h

**Q.** And the IC50 [7]?
**A.** 3 nM

**Q.** And the concentration at 3 h [8]?
**A.** 420 ng/mL

**Q.** And the concentration at 3 h [9]?
**A.** 160 ng/g

**Q.** What about the Vdss (Rattus norvegicus) of the same compound?
**A.** 6 L/kg

**Q.** With `CC(=O)Nc1cccc(C2CCN(CCCn3c(-c4ccccc4C(F)(F)F)nc4ccccc43)CC2)c1` as the compound, how does the IC50 [1] read?
**A.** 50 nM

**Q.** For `CC(=O)Nc1ccc(C2CCN(CCCn3c(-c4ccc(Cl)cc4)nc4ccccc43)CC2)cc1`, which IC50 [1] is on record?
**A.** 5380 nM

**Q.** With `CC(=O)Nc1cccc(C2CCN(CCn3c(-c4ccccc4)nc4ccccc43)CC2)c1` as the compound, how does the IC50 [1] read?
**A.** 10000 nM
